Measured values pooled from the literature.
Compare with care: the assays were run in different laboratories.
Target: Serine/threonine-protein kinase ULK1 (ULK1, Homo sapiens, UniProt O75385)
Sequence (O75385 1-1050, as in one of the studies): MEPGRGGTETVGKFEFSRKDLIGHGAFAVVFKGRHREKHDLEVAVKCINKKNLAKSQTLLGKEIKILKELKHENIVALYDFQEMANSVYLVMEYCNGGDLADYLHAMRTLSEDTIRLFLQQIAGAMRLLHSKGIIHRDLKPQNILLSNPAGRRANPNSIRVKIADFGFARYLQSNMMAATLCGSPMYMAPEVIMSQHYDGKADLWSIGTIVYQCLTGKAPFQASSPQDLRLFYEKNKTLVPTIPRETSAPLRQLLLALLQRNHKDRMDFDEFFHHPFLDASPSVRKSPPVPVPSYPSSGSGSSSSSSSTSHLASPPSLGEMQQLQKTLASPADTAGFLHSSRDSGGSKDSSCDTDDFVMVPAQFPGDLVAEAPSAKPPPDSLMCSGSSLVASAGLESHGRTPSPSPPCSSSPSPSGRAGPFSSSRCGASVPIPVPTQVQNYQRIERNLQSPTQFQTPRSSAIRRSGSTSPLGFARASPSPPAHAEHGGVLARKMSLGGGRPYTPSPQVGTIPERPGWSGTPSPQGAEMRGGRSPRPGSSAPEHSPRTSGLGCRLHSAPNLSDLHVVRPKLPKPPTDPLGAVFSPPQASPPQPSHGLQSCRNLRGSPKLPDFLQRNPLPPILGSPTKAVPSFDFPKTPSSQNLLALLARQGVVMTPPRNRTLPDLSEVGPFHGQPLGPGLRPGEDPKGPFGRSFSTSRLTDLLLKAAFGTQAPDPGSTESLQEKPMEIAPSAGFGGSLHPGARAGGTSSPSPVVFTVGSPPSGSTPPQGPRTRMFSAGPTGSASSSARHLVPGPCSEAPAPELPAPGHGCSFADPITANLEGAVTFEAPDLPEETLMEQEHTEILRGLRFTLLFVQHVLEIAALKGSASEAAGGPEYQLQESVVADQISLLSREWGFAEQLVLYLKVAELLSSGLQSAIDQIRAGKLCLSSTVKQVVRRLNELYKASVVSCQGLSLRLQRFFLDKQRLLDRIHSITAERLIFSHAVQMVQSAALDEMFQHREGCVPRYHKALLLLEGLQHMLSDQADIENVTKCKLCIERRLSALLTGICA

Structure (SMILES) | test | setting | endpoint | value
O=C(NCCCNc1ccnc(Nc2cccc(NC(=O)N3CCCC3)c2)n1)C1CCC1 | enzyme activity, inhibitor, radiometric | 1 µM | remaining activity | 75%
CN1CC(Oc2cnc(C#N)cc2-c2ccn3nc(NC(=O)C4CC4)cc3c2)C1 | enzyme activity, inhibitor | 1 µM | inhibition | -1%
Brc1cnc(Nc2cccc(CN3CCOCC3)c2)nc1NCCc1c[nH]cn1 | enzyme activity, inhibitor, radiometric | 1 µM | remaining activity | 3%
O=C1Nc2ccc(Cl)cc2C1=Cc1cc(Cl)c(O)c(Cl)c1 | cell-free assay | 0.5 µM | remaining signal | 95%
Cc1nn(CC(F)(F)F)cc1Nc1ncc(C2CC2)c(NCc2ccc(S(N)(=O)=O)cc2)n1 | enzyme activity, inhibitor, radiometric | 1 µM | remaining activity | 106%
FC(F)(F)Oc1cccc(-c2cnc3ccc(-c4ccncc4)nn23)c1 | enzyme activity, inhibitor, radiometric | 1 µM | activity vs control | 114%
O=C1NC(=O)c2cc(Nc3ccc(F)cc3)c(Nc3ccc(F)cc3)cc21 | cell-free assay | 0.5 µM | remaining signal | 102%
COc1cc(/C=C/C(=O)CC(=O)/C=C/c2ccc(O)c(OC)c2)ccc1O | enzyme activity, inhibitor | 1 µM | activity vs control | 88%
CCCCNc1ncc2c(-c3ccc(F)cc3)nn(C[C@H]3CC[C@H](N)CC3)c2n1 | target engagement in cells, inhibitor, chemoproteomics | 20 mM | inhibition | 3.7%
Cc1c(C(=O)O)cc(-c2ccc(C3CCNCC3)cc2)c2ccc(-c3ccc(C(F)(F)F)cc3)cc12 | binding, competition with immobilised ligand | 1 µM | remaining binding | 100%
Cc1nn(CC(F)(F)F)cc1Nc1ncc(Br)c(NCCCNC(=O)C2CCC2)n1 | enzyme activity, inhibitor, radiometric | 1 µM | remaining activity | 3%
Cc1ccc(C(=O)NCc2ccsc2)cc1C#Cc1cn(C(C)C)c2ncnc(N)c12 | enzyme activity, inhibitor | 1 µM | activity vs control | 101%
COc1cccc(CNC(=O)c2nc3scc(COCc4ccc(C(=O)O)cc4)c3c(=O)[nH]2)c1 | cell-free assay, competition with immobilised ligand | 1 µM | remaining binding | 74%
COc1ccc(COc2ccc(Cc3cnc(N)nc3N)cc2OC)cc1 | cell-free assay | 0.5 µM | remaining signal | 99.7%
CCOCCn1cc(C(=O)Nc2ccc(-n3nc(-c4cccnc4)cc3C(F)(F)F)cn2)ccc1=O | cell-free assay, competition with immobilised ligand | 1 µM | remaining binding | 76%
Cc1nn(CC(F)(F)F)cc1Nc1nccc(NCCCNC(=O)C2CCC2)n1 | enzyme activity, inhibitor, radiometric | 1 µM | remaining activity | 96%
CCC(=N\O)/C(C)=C/c1ccc(F)cc1 | cell-free assay, competition with immobilised ligand | 1 µM | remaining binding | 85%
c1cc(CN2CCOCC2)cc(Nc2ncc(C3CC3)c(NCCc3c[nH]cn3)n2)c1 | enzyme activity, inhibitor, radiometric | 1 µM | remaining activity | 24%
N#Cc1ccc(Nc2ccc3[nH]c(=O)[nH]c3c2)c(Cl)c1 | cell-free assay, competition with immobilised ligand | 1 µM | remaining binding | 81%
Cc1nn(CC(F)(F)F)cc1Nc1ncc(Br)c(NCc2ccc(S(N)(=O)=O)cc2)n1 | enzyme activity, inhibitor, radiometric | 1 µM | remaining activity | 77%
CS(=O)(=O)N1CCCC(NC(=O)[C@H](CCC2CCCCC2)NC(=O)c2ccc(CNc3ncnc4c3nnn4-c3ccccc3)cc2)C1 (stereo partly shown) | cell-free assay, competition with immobilised ligand | 0.1 µM | remaining binding | 100%
COc1cccc2c(NCc3ccccc3)nc(-n3c(N)nc4ccccc43)nc12 | target engagement in cells, inhibitor, chemoproteomics | 20 mM | inhibition | -8.3%
